According to ChEMBL document CHEMBL5653631, “A Potent and Selective ULK1 Inhibitor Suppresses Autophagy and Sensitizes Cancer Cells to Nutrient Stress” (iScience, 2018):
Values belong to the compound of their own block, whether it stands above or below them.

Key:
[1] = molecular target: ALK tyrosine kinase receptor (Homo sapiens) (UniProt Q9UM73); assay: Inhibition of human recombinant ALK at 500 nM related to control ULK1
Procedure, shortened: (§1)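 Panel of 327 recombinant human kinases, each assayed in vitro by radiometric activity assay in duplicate at a single inhibitor concentration per compound, chosen with reference to its ULK1 inhibition. Activity remaining was expressed as percent of vehicle control, and percent inhibition was calculated as 100 minus percent activity remaining.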

[2] = molecular target: Ribosomal protein S6 kinase alpha-6 (Homo sapiens) (UniProt Q9UK32); assay: Inhibition of human recombinant RSK4 at 500 nM in presence of ATP by radiometric assay relative to control
[3] = molecular target: STE20-like serine/threonine-protein kinase (Homo sapiens) (UniProt Q9H2G2); assay: Inhibition of human recombinant SLK at 500 nM related to control ULK1
[4] = molecular target: MAP kinase-activated protein kinase 2 (Homo sapiens) (UniProt P49137); assay: Inhibition of human recombinant MAPKAPK2 at 500 nM in presence of ATP by radiometric assay relative to control
[5] = molecular target: Serine/threonine-protein kinase SIK3 (Homo sapiens) (UniProt Q9Y2K2); assay: Inhibition of human recombinant QSK at 500 nM related to control ULK1
[6] = molecular target: Tyrosine-protein kinase Lck (Homo sapiens) (UniProt P06239); assay: Inhibition of human recombinant LCK at 500 nM related to control ULK1
[7] = molecular target: Serine/threonine-protein kinase NIM1 (Homo sapiens) (UniProt Q8IY84); assay: Inhibition of human recombinant NIM1 at 15 nM in presence of ATP by radiometric assay relative to control
[8] = molecular target: Calcium/calmodulin-dependent protein kinase kinase 2 (Homo sapiens) (UniProt Q96RR4); assay: Inhibition of human recombinant CaMKK2 at 15 nM in presence of ATP by radiometric assay relative to control
[9] = molecular target: T1, Activin receptor type-1B (Homo sapiens) (UniProt P36896); assay: Inhibition of human recombinant ALK4 at 15 nM related to control ULK1; procedure, shortened: as §1
T1 sequence (whole entry): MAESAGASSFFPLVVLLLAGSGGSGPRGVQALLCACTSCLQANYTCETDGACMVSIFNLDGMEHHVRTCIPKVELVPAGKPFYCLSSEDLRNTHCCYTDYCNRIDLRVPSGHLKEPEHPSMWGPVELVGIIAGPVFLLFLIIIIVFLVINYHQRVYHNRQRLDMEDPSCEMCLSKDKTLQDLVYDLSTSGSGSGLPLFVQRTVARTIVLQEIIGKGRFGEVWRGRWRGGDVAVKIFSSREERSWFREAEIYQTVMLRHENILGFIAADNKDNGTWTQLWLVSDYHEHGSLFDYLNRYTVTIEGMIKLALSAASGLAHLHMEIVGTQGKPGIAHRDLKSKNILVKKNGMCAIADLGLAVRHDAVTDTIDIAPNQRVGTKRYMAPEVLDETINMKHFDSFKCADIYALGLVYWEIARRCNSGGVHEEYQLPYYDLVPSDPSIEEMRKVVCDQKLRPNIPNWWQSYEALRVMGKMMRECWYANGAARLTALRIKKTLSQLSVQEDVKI

[10] = molecular target: Cyclin-dependent kinase 6 (Homo sapiens) (UniProt Q00534); assay: Inhibition of human recombinant CDK6 at 15 nM related to control ULK1
[11] = molecular target: MAP/microtubule affinity-regulating kinase 3 (Homo sapiens) (UniProt P27448); assay: Inhibition of human recombinant MARK3 at 15 nM related to control ULK1
[12] = molecular target: T2, Dual specificity tyrosine-phosphorylation-regulated kinase 3 (Homo sapiens) (UniProt O43781); assay: Inhibition of human recombinant DYRK3 at 15 nM in presence of ATP by radiometric assay relative to control
T2 sequence (whole entry): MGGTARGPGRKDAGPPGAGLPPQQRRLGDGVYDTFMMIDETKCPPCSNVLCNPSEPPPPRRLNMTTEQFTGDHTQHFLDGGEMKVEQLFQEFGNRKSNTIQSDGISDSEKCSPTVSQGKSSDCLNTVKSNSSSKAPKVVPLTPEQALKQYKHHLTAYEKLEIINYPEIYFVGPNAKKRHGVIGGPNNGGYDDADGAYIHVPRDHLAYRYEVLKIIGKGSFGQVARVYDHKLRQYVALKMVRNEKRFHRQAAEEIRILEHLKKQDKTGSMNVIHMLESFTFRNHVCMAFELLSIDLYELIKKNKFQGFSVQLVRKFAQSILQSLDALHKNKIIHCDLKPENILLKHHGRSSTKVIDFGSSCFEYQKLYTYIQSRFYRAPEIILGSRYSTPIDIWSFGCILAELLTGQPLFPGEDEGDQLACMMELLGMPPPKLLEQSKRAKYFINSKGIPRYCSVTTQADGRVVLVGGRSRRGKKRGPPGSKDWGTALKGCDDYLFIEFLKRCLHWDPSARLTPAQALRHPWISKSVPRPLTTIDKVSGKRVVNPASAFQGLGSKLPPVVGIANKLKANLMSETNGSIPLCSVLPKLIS

[13] = molecular target: Transcription initiation factor TFIID subunit 1-like (Homo sapiens) (UniProt Q8IZX4); assay: Inhibition of human recombinant TAF1L at 15 nM in presence of ATP by radiometric assay relative to control
[14] = molecular target: Tyrosine-protein kinase BTK (Homo sapiens) (UniProt Q06187); assay: Inhibition of human recombinant BTK at 15 nM in presence of ATP by radiometric assay relative to control
[15] = molecular target: Ribosomal protein S6 kinase alpha-2 (Homo sapiens) (UniProt Q15349); assay: Inhibition of human recombinant RSK3 at 40 nM related to control ULK1
[16] = molecular target: Mitogen-activated protein kinase 8 (Homo sapiens) (UniProt P45983); assay: Inhibition of human recombinant JNK1 at 40 nM related to control ULK1

Chain of Cyclin-dependent kinase 6 (Homo sapiens) (Q00534 whole entry): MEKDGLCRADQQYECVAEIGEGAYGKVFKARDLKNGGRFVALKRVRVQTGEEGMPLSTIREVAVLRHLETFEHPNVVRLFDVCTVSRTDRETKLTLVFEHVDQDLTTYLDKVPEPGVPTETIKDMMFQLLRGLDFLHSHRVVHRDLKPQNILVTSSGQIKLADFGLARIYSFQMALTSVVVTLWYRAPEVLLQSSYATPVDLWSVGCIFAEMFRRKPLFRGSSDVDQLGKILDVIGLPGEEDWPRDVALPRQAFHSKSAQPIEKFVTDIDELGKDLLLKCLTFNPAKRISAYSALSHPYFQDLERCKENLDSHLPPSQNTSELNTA
Chain of Calcium/calmodulin-dependent protein kinase kinase 2 (Homo sapiens) (Q96RR4 2-588 limits assumed): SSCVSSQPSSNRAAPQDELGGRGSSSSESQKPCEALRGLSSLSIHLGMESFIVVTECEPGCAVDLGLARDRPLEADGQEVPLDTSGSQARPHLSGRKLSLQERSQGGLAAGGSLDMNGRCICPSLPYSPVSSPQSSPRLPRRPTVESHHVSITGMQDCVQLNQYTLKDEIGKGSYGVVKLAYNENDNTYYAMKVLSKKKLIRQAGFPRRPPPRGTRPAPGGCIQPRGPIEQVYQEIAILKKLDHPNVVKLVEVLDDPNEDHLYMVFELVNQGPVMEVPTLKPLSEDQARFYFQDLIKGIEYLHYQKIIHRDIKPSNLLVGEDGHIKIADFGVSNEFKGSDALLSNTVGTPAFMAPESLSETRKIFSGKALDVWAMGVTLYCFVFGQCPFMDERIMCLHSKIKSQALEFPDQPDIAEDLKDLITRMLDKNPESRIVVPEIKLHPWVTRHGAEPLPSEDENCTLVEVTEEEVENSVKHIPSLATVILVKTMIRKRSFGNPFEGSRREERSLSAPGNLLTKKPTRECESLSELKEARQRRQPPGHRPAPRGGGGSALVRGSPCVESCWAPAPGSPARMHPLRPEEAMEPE
Chain of Ribosomal protein S6 kinase alpha-6 (Homo sapiens) (Q9UK32 whole entry): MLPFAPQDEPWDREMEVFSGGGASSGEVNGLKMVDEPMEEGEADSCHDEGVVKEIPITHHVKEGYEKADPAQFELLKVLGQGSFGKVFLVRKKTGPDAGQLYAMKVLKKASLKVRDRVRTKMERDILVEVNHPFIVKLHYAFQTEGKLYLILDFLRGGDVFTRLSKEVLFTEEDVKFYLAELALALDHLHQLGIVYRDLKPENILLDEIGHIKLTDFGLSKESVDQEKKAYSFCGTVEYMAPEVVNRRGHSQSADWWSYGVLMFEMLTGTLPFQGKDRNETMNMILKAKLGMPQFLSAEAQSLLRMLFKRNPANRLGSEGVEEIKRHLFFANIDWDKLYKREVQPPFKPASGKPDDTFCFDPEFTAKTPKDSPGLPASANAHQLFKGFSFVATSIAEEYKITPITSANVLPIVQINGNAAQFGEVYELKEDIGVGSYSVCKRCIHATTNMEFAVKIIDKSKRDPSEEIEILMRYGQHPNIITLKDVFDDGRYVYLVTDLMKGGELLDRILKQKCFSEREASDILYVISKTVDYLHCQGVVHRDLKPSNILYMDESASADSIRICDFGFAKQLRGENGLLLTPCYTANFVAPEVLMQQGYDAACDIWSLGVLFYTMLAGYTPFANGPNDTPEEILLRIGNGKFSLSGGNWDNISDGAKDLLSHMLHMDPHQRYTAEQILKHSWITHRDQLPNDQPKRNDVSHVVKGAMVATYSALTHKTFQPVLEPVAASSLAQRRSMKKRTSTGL
Chain of ALK tyrosine kinase receptor (Homo sapiens) (Q9UM73 19-1620 limits assumed): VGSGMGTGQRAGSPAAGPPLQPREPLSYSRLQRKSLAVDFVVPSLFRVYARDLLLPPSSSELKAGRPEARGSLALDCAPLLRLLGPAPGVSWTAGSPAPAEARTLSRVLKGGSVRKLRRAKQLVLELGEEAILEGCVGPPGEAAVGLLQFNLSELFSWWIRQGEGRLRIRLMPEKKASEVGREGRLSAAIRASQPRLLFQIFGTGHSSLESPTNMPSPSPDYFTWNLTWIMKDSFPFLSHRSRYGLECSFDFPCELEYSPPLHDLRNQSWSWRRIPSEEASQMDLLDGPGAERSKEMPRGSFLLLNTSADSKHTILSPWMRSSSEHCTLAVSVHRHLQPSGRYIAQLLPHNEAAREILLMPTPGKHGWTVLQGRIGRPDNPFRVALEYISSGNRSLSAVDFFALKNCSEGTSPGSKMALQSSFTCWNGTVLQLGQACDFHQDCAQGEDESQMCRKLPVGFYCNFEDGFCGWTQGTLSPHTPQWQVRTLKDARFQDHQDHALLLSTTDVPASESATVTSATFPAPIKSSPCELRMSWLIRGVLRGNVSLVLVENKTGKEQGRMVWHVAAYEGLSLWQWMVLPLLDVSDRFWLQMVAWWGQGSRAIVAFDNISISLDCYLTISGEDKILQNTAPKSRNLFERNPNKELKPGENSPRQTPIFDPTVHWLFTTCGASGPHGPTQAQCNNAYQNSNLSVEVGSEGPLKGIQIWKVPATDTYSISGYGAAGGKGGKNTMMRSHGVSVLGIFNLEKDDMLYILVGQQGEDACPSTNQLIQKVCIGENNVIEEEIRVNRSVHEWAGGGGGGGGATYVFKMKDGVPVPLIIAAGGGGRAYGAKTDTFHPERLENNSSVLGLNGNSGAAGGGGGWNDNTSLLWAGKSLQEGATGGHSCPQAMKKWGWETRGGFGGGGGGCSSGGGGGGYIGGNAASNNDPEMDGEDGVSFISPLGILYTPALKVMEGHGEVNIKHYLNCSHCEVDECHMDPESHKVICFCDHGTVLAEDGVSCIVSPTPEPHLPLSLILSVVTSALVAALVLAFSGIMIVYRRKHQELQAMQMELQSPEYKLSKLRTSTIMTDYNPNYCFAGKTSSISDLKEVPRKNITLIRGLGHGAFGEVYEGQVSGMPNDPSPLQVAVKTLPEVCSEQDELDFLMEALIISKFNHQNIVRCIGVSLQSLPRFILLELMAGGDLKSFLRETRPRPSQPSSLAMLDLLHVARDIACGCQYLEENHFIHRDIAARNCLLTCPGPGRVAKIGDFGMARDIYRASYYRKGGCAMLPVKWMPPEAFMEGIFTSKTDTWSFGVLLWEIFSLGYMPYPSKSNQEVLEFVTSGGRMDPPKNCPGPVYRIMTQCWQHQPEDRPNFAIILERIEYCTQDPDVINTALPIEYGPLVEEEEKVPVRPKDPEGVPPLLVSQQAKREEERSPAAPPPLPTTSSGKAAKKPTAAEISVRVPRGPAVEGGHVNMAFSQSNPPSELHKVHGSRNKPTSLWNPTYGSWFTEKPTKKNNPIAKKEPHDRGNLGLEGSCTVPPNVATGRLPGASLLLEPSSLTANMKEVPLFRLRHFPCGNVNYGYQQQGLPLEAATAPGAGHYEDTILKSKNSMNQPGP
Chain of Tyrosine-protein kinase Lck (Homo sapiens) (P06239 2-509 limits assumed): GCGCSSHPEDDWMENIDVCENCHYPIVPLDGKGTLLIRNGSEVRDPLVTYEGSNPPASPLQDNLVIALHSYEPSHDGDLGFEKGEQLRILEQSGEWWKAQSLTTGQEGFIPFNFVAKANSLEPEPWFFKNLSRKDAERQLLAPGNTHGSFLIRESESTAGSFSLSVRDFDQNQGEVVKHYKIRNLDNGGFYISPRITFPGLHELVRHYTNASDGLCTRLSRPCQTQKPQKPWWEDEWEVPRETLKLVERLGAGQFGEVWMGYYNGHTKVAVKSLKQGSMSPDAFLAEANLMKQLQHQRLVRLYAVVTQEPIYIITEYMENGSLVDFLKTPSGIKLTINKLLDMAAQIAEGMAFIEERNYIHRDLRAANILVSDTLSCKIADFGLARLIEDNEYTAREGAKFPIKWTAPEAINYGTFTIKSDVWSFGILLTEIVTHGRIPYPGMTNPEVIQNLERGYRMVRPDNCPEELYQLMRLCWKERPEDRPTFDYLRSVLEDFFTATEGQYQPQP
Chain of Ribosomal protein S6 kinase alpha-2 (Homo sapiens) (Q15349 whole entry): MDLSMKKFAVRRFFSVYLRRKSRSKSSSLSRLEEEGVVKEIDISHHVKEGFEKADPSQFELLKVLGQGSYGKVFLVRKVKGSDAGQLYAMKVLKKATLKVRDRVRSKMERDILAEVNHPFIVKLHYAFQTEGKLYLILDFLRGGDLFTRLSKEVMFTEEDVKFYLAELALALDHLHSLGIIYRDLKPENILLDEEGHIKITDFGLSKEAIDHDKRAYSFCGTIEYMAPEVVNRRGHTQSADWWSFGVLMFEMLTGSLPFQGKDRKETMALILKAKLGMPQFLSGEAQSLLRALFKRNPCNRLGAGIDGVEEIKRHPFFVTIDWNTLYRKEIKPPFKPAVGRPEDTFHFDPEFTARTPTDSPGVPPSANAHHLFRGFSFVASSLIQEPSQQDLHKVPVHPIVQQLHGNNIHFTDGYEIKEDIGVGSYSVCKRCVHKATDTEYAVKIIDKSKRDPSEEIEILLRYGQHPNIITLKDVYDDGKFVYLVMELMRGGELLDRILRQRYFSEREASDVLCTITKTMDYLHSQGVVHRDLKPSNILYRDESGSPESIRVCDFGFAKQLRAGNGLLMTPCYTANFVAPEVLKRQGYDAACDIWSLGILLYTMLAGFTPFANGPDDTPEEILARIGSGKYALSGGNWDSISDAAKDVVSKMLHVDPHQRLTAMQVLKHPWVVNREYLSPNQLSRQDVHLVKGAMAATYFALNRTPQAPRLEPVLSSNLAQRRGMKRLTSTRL
Chain of MAP kinase-activated protein kinase 2 (Homo sapiens) (P49137 whole entry, looked up): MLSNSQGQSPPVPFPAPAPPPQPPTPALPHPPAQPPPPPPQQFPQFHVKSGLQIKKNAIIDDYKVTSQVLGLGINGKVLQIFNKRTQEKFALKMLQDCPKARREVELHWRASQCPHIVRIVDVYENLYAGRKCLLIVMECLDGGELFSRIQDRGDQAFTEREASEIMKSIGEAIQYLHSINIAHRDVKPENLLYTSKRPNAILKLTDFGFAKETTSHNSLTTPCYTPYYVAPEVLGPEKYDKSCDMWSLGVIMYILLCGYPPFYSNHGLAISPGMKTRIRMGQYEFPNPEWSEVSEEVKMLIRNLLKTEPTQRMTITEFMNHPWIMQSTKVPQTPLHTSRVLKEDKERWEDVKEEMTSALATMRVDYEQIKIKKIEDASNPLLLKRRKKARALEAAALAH

fold change (FC) [1]: 0
inhibition [2]: 33%
fold change (FC) [3]: 0.2
inhibition [4]: 0%
fold change (FC) [5]: 0.11
fold change (FC) [6]: 0.18
SMILES: CNC(=O)c1ccccc1Oc1nc(Nc2cc(OC)c(OC)c(OC)c2)ncc1Br

inhibition [7]: 6%
inhibition [8]: 1%
fold change (FC) [9]: 0.23
fold change (FC) [10]: 0.09
fold change (FC) [11]: 0.72
inhibition [12]: 23%
inhibition [13]: 43%
inhibition [14]: 0%
SMILES: CC(C)[C@H](NC(=O)c1cc(-c2cnn3cc(-c4ccc(OCCN5CCCCC5)cc4)cnc23)cs1)C(F)(F)F

fold change (FC) [15]: 0
fold change (FC) [16]: 0
SMILES: O=C(N[C@@H](C1CC1)C(F)(F)F)c1cc(-c2cnn3cc(-c4ccc(F)cc4)cnc23)cs1
